Some of the results follow.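 The calls were made as follows: active = inhibition of at least 50% in both of the two screening runs; inconclusive = at least 50% in one run, below 50% in the other; inactive = inhibition below 50% in both runs.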
Test system: hexokinase 1 (Trypanosoma brucei)
Assay: T. brucei hexokinase 1 inhibition, single-dose recheck – biochemical, DPI cherry-picked primary actives, confirmation (AID 2560);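 also: 0% and 100% set by the maximum and minimum signal control wells on each plate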
Conditions: recombinant TbHK1, G6PDH-coupled NADH A340 absorbance; at 10 µM; active compounds read high
How it was run: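 System: Trypanosoma brucei hexokinase 1 enzyme with G6PDH coupling enzyme; Medium: Mg2+, NAD+ and G6PDH coupling mix; Reagent: substrates glucose 0.5 mM and ATP 0.35 mM; Doses: single compound dose of 10 µM final; Incubation: enzyme reaction 2 h at room temperature; Signal: A340 NADH absorbance, EDTA-quenched; Repeats: duplicate measurements per compound.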

inhibition, inactive:
COC(=O)C1CCN(CC(N)=O)CC1 5.76%
COc1cccc(/C=N/Nc2ncc(C(F)(F)F)cc2Cl)c1O -10.9%
CC1(C)CC(=O)C=C(NCCCNC2CCCCC2)C1 2.17%
O=C(CN1C(=O)C2C3C=CC(C3)C2C1=O)NCCc1ccccc1Cl (centres undefined) -0.0219%
